1 molecule from ChEMBL document CHEMBL1955787, “Design and synthesis of novel magnolol derivatives as potential antimicrobial and antiproliferative compounds” (Eur J Med Chem, 2012) can be followed below.

Converted amounts (≈) assume the structure as drawn. The source made the active and inactive calls.

The test system of assay [1] is HL-60. Kind of assay: Cell cycle arrest in human HL60 cells assessed as accumulation at sub-G1 phase at 10 uM after 24 hrs using propidium iodide staining by flow cytometry. It counts as functional. The procedure, abridged: (§1)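 Time-course sub-G1 analysis of HL-60 cells exposed to 10 µM and sampled at 0, 6, 9, 18 and 24 h. Ethanol fixation, RNase A and propidium iodide staining as for the dose series, then flow cytometric DNA content at 488 nm excitation.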
(Flow cytometry measures light scatter and fluorescence of single cells or particles in a stream.)

Assay [2] deals with PC-3. Kind of assay: Antiproliferative activity against human PC3 cells after 48 hrs by sulforhodamine B assay. The assay is classed as functional, cell-based. As to conditions: PC-3, 48 h. In outline:
(§2)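 Sulforhodamine B assay following NCI guidelines. Log-phase cells seeded at 10^4 cells/well and allowed to attach for 24 h at 37 °C, 5% CO2. Exposed 48 h to 1:10 serial dilutions, four replicate wells per condition. Fixed with 50% cold TCA for 1 h at 4 °C, stained, dye dissolved in tris buffer, OD read at 540 nm. Blank-subtracted growth expressed relative to untreated (100%) and reported as IC50.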

The subject of assay [3] is MOLT-4. The assay is described as follows: Antiproliferative activity against human MOLT4 cells after 48 hrs by sulforhodamine B assay. Conditions: MOLT-4, 48 h. The assay is classed as functional, cell-based. The procedure, abridged: as §2
On the technique in general: Sulforhodamine B stains cellular protein and so reports cell mass.

Assay [4] relates to HL-60. Kind of assay: Cell cycle arrest in human HL60 cells assessed as accumulation at sub-G1 phase at 10 uM after 3 hrs using propidium iodide staining by flow cytometry. The assay is classed as functional.
Assay [5] has as its system Aspergillus fumigatus. The assay is described as follows: Antifungal activity against Aspergillus fumigatus LSI-II. It counts as functional.
Assay [6] deals with HL-60. The assay is described as follows: Cell cycle arrest in human HL60 cells assessed as accumulation at sub-G1 phase after 24 hrs using propidium iodide staining by flow cytometry. The assay is classed as functional, cell-based. In outline:
(§3)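 Cell-cycle (sub-G1) profiling of HL-60 cells at 1 × 10^6 per well, treated 24 h at 1, 10, 30 or 100 µM. Washed in ice-cold PBS, fixed in 70% ethanol at -20 °C for 30 min. Treated with RNase A (0.1 mg/mL) at 37 °C for 30 min, then propidium iodide (50 µg/mL) for 30 min on ice in the dark. Read with doublet discrimination and 488 nm excitation.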

Assay [7] has as its system HL-60. The assay is described as follows: Cell cycle arrest in human HL60 cells assessed as accumulation at sub-G1 phase at 10 uM after 6 hrs using propidium iodide staining by flow cytometry. The assay is classed as functional. The procedure, abridged: as §1
The subject of assay [8] is HL-60. Kind of assay: Cell cycle arrest in human HL60 cells assessed as accumulation at sub-G1 phase at 10 uM after 18 hrs using propidium iodide staining by flow cytometry. It counts as functional. In outline:
as §1

Assay [9] concerns Staphylococcus aureus. The assay is described as follows: Antibacterial activity against methicillin-resistant Staphylococcus aureus 15187 after 24 hrs by micro dilution method. It counts as functional. Conditions: Staphylococcus aureus, 15187, 24 h. The procedure, abridged: (§4)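 Broth microdilution in Mueller Hinton broth, two-fold serial dilutions, final 0.25 to 256 µg mL-1. Inoculum from 24 h culture in saline, set to 0.5 McFarland, diluted to a final 5 × 10^6 CFU mL-1. Plates held at 37 °C for 24 h and read by eye. MIC is the lowest concentration with no turbidity.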

For assay [10], the system named is Enterococcus. The assay is described as follows: Antibacterial activity against vancomycin-resistant Enterococcus treated for 24 hrs followed by compound treated at 2 to 16 times MIC measured after 24 hrs by micro dilution method. It counts as functional. In outline: (§5)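 MBC taken from the same 24 h microdilution plates (Mueller Hinton broth, final inoculum 5 × 10^6 CFU mL-1, 37 °C). […] Spots were incubated 24 h and colonies counted. MBC is the lowest concentration giving a 3 log drop from the starting inoculum.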

In assay [11] the test system is HL-60. Kind of assay: Cell cycle arrest in human HL60 cells assessed as accumulation at sub-G1 phase at 30 uM after 24 hrs using propidium iodide staining by flow cytometry. It counts as functional. In outline: as §3
The test system of assay [12] is Candida albicans. Kind of assay: Antifungal activity against Candida albicans ATCC 90028. The assay is classed as functional.
The test system of assay [13] is HL-60. The assay is described as follows: Cell cycle arrest in human HL60 cells assessed as accumulation at sub-G1 phase at 1 uM after 24 hrs using propidium iodide staining by flow cytometry. The assay is classed as functional. The procedure, abridged:
as §3

In assay [14] the test system is HL-60. Kind of assay: Antiproliferative activity against human HL60 cells after 48 hrs by sulforhodamine B assay. The assay is classed as functional, cell-based. Conditions: HL-60, 48 h. The procedure, abridged:
as §2

The test system of assay [15] is Staphylococcus aureus. The assay is described as follows: Antibacterial activity against methicillin-resistant Staphylococcus aureus 15187 treated for 24 hrs followed by compound treated at 2 to 16 times MIC measured after 24 hrs by micro dilution method. The assay is classed as functional. As to conditions: Staphylococcus aureus, 15187, 24 h. In outline: as §5

The subject of assay [16] is Enterococcus. The assay is described as follows: Antibacterial activity against vancomycin-resistant Enterococcus after 24 hrs by micro dilution method. It counts as functional. In outline: as §4
For assay [17], the system named is HL-60. Kind of assay: Cell cycle arrest in human HL60 cells assessed as accumulation at sub-G1 phase at 10 uM after 9 hrs using propidium iodide staining by flow cytometry. It counts as functional. In outline:
as §1

Assay [18] concerns HL-60. The assay is described as follows: Induction of apoptosis in human HL60 cells assessed as DNA discrete ladder pattern formation at 5 to 30 uM after 24 hrs using ethidium bromide staining by agarose gel electrophoresis analysis. It counts as functional, cell-based.
The test system of assay [19] is Staphylococcus aureus. The assay is described as follows: Antibacterial activity against Staphylococcus aureus ATCC 29213 treated for 24 hrs followed by compound treated at 2 to 16 times MIC measured after 24 hrs by micro dilution method. It counts as functional. As to conditions: ATCC 29213, 24 h.
For assay [20], the system named is HL-60. Kind of assay: Cell cycle arrest in human HL60 cells assessed as accumulation at sub-G1 phase at 100 uM after 24 hrs using propidium iodide staining by flow cytometry. The assay is classed as functional. In outline:
as §3

For assay [21], the system named is Staphylococcus aureus. Kind of assay: Antibacterial activity against Staphylococcus aureus ATCC 29213 after 24 hrs by micro dilution method. As to conditions: ATCC 29213, 24 h. The assay is classed as functional. In outline: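 Broth microdilution in Mueller Hinton broth. Inoculum from a 24 h culture in saline, set to 0.5 McFarland and diluted to a final 5 × 10^6 CFU mL-1. Two-fold serial dilutions, final 0.25–256 µg mL-1. Incubated 37 °C for 24 h and read visually. MIC is the lowest concentration with no turbidity.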

The term IC50 denotes the concentration that gives 50% inhibition. One may read the MIC as the smallest concentration in the dilution series that meets the test's criterion for growth inhibition. By MBC is commonly meant the lowest tested concentration that kills the bacteria rather than only halting them. For the molecule `CCCCc1cc(I)c(O)c(-c2cc(CCCC)cc(I)c2O)c1`, the Activity is 52% in assay [1]; 14% in assay [4]; “Dose-dependent effect” in [6]; 21% in assay [7]; 44% in assay [8]; 67% in assay [11]. In addition, the Activity is 12% in assay [13], 33% in assay [17] and 78% in assay [20]. For the same molecule, the IC50 in [2] amounted to 2000 nM; in assay [3] it was 10000 nM; in [14], 2000 nM. For the same molecule, the MIC result in assay [5] and in assay [12] was “inactive” in each case. In addition, the MIC in assay [9], in assay [16] and in [21] was 4 µg/mL (≈ 7.27 µM) each time. The MBC in assay [10] stood at 8 µg/mL (≈ 14.5 µM); in assay [15] it was 4 µg/mL (≈ 7.27 µM); in [19], 4 µg/mL (≈ 7.27 µM). In assay [18], the outcome was Active.
